In ChEMBL document CHEMBL1123516, “Substituted 1,3,4-thiadiazoles with anticonvulsant activity. 1. Hydrazines” (J Med Chem, 1986):

Tests used:
[1] = Effect of compound on mouse motor performance was tested by rotarod test after 1 hr of peroral administration; format: ADME, organism-based; conditions: in vivo, po
Outline: (§1)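 Male BKW mice, 18-22 g, were pre-trained on a rotorod turning at 16 rpm (3 cm drum). They were dosed ip or po in 2% Tween 80/water and tested at timed intervals. TD50, the dose at which 50% fell off the rod, was derived by probit analysis.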

[2] = Effect of compound on mouse motor performance was studied by performing a rotarod test in mouse dosing intraperitoneally at time of peak effect.; format: ADME, organism-based; conditions: in vivo, ip; outline: as §1
Rattus norvegicus [3] = assay: Inhibition of hind limb tonus was tested by maximal electroshock test (MES) in rat after 4 hr of peroral administration; format: functional; conditions: Hindlimb, po
Rattus norvegicus [4] = assay: Inhibition of hind limb tonus was tested by maximal metrazole seizure test after 4 hr of peroral administration; format: functional; conditions: Hindlimb, po
Rattus norvegicus [5] = species: Rattus norvegicus; assay: Plasma concentration was determined in rat maximal electroshock test; format: functional, organism-based
Outline: (§2)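 Groups of six rats received compound suspended in 2% Tween 80/water (0.5 mL/100 g) ip or po. Blood was drawn by cardiac puncture into heparin at various times. Plasma was extracted and assayed by HPLC-UV on an ODS column with 1% acetic acid/methanol/0.1% aqueous ammonium acetate (45:55).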

[6] = Protective index (rat) was from the ratio of plasma concentration at which side effects occur by plasma concentration at which anticonvulsant activity occur.; format: functional
Outline: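 Rat plasma drug concentration at rotorod impairment was divided by the plasma concentration at MES anticonvulsant activity. Both were measured by HPLC-UV in plasma from dosed rats.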

Rattus norvegicus [7] = species: Rattus norvegicus; assay: Plasma concentration in rat rotarod test.; format: functional, organism-based; outline: as §2
Rattus norvegicus [8] = assay: Inhibition of hind limb tonus was tested by maximal metrazole seizure test after 1 hr of peroral administration of compound; format: functional; conditions: Hindlimb, po
Rattus norvegicus [9] = assay: Inhibition of hind limb tonus was tested by maximal electroshock test (MES) in rat after 1 hr of peroral administration; format: functional; conditions: Hindlimb, po
Rattus norvegicus [10] = assay: Inhibition of hind limb tonus was tested at time of peak effect by maximal electroshock test (MES) on intraperitoneal administration of compound in rats; format: functional; conditions: Hindlimb, ip
Mus musculus [11] = assay: Inhibition of hind limb tonus was tested at time of peak effect by maximal electroshock test (MES) in mouse on intraperitoneal administration of compound; format: functional; conditions: Hindlimb, ip
Outline: (§3)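 Male BKW mice (LACA origin), 18-22 g, dosed ip or po with compound dissolved or suspended in 2% Tween 80 in distilled water. Readout was block of hind limb tonic seizure. ED50 was derived by probit analysis using the computerized Bliss method.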

Mus musculus [12] = assay: Inhibition of hind limb tonus was tested by maximal electroshock test (MES) in mouse after 1 hr of peroral administration of compound; format: functional; conditions: Hindlimb, po; outline: as §3
Mus musculus [13] = assay: Inhibition of hind limb tonus was tested by maximal metrazole seizure (MMS) test in mouse after 1 hr of peroral administration; format: functional; conditions: Hindlimb, po
Outline: (§4)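 Male BKW mice, 18-22 g, dosed orally with compound in 2% Tween 80/water. Metrazol 120 mg/kg ip was given 1 h after dosing. ED50 for block of hind limb tonic seizure was derived by Bliss probit analysis.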

Mus musculus [14] = assay: Inhibition of hind limb tonus was tested by performing a maximal metrazole seizure (MMS) test in mouse after 1 hr of peroral administration of compound; conditions: Hindlimb, po
Rattus norvegicus [15] = assay: Inhibition of hind limb tonus was tested by maximal metrazole seizure test after 4 hr of peroral administration in rats; format: functional; conditions: Hindlimb, po
Outline: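 Rats received the anticonvulsant orally, then metrazol (leptazol) 80 mg/kg iv, following Desmedt et al. The endpoint was block of the hind limb tonic seizure. ED50 was the dose protecting 50% of animals, by probit analysis (Bliss computerized method), with limits.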

Mus musculus [16] = assay: Inhibition of hind limb tonus was tested at time of peak effect by maximal metrazole seizure (MMS) test administered intraperitoneally in mouse; format: organism-based; conditions: Hindlimb, ip
Outline: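 Male BKW mice (18-22 g) received compound intraperitoneally in 2% aqueous Tween 80 and were challenged with metrazol 120 mg/kg ip at the time of peak effect. ED50 for block of hind limb tonic seizure in 50% of mice was obtained by probit analysis.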

Rattus norvegicus [17] = assay: Inhibition of hind limb tonus was tested by maximal electroshock test (MES) in rat 1 hr after peroral dosing; format: functional; conditions: Hindlimb, po
Rattus norvegicus [18] = assay: Inhibition of hind limb tonus was tested by maximal metrazole seizure test after 1 hr of peroral administration in rats; format: functional; conditions: Hindlimb, po
Outline: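 Rats were dosed orally, then given metrazol (leptazol) 80 mg/kg iv 1 h later, following the Desmedt method. The endpoint was hind limb tonic seizure, with ED50 by probit analysis.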

Mus musculus [19] = assay: Anticonvulsant activity tested by maximal electroshock test (MES) in mouse after 1 hr of administration; format: functional; outline: as §3
Mus musculus [20] = assay: Anticonvulsant activity tested by maximal metrazole seizure (MMS) test in mouse after 1 hr of administration; format: functional; outline: as §4
[21] = Neurotoxicity by performing a rotarod in mouse after 1 hr of administration; format: toxicity, organism-based; conditions: in vivo; outline: as §1
[22] = Neurotoxicity by performing a rotarod test in mouse after 1 hr of administration; format: toxicity, organism-based; conditions: in vivo; outline: as §1
Mus musculus [23] = assay: Anticonvulsant activity was assessed by performing maximal electroshock test (MES) 1 hr after dosing, in mouse.; format: functional; outline: as §3
[24] = Neurotoxicity by a rotarod test in mouse after 1 hr of administration; format: toxicity, organism-based; conditions: in vivo; outline: as §1
Rattus norvegicus [25] = assay: Maximum percent fall in mean arterial blood pressure was evaluated by injecting 100 mg/kg perorally in DOCA hypertensive rats; format: functional; conditions: route oral

CN(N)c1nnc(-c2ccccc2-c2ccccc2)s1
TD50 at 1 h [1]: > 1000 mg/kg
TD50 [2]: 93 mg/kg
ED50 (Rattus norvegicus [3]): 11 mg/kg
ED50 (Rattus norvegicus [4]): 13 mg/kg
Concentration (Rattus norvegicus [5]): 11.1 µg/mL
PI [6]: 5.14
Concentration (Rattus norvegicus [7]): 57 µg/mL
ED50 (Rattus norvegicus [8]): 13 mg/kg
ED50 (Rattus norvegicus [9]): 16 mg/kg
ED50 (Rattus norvegicus [10]): 6 mg/kg
ED50 (Mus musculus [11]): 17 mg/kg
ED50 (Mus musculus [12]): 18 mg/kg
ED50 (Mus musculus [13]): 27 mg/kg

O=C1NC(=O)C(c2ccccc2)(c2ccccc2)N1 [PHENYTOIN]
ED50 (Mus musculus [14]): 8 mg/kg
ED50 (Rattus norvegicus [3]): 26 mg/kg
PI [6]: 5.17
ED50 (Rattus norvegicus [15]): 20 mg/kg
ED50 (Mus musculus [16]): 12 mg/kg
ED50 (Rattus norvegicus [17]): 14 mg/kg
ED50 (Rattus norvegicus [18]): 12 mg/kg
ED50 (Rattus norvegicus [10]): 14 mg/kg
ED50 (Mus musculus [11]): 8 mg/kg
ED50 (Mus musculus [12]): 8 mg/kg

COCN(N)c1nnc(-c2ccccc2Cl)s1
ED50 (Mus musculus [19]): 50 mg/kg
ED50 (Mus musculus [20]): 60 mg/kg
TD50 at 1 h [21]: 80 mg/kg

CN(C)N(C)c1nnc(-c2ccccc2-c2ccccc2)s1.Cl
ED50 (Mus musculus [20]): 73 mg/kg
TD50 at 1 h [22]: > 800 mg/kg
ED50 (Mus musculus [23]): 63 mg/kg

CCCCCCOc1ccccc1-c1nnc(NN)s1.Cl
TD50 at 1 h [24]: > 150 mg/kg
ED50 (Mus musculus [19]): 20 mg/kg
ED50 (Mus musculus [20]): 33 mg/kg
Decrease in blood pressure (Rattus norvegicus [25]): 10%
